Blank lines part the entries; values can stand above or below the molecule they belong to.
Legend:
[1] = Drug level in cynomolgus monkey plasma at 3 mg/kg, po measured at 0.5 hr post dose by LC-MS/MS analysis; assay type: ADME, organism-based, Macaca fascicularis
[2] = system: Cynomolgus monkey; experiment: In vivo inhibition of glycine transporter-1 in cynomolgus monkey assessed as CSF glycine level at 10 mg/kg, po measured up to 24 hrs post dose by LC-MS/MS analysis relative to control; assay type: functional, Macaca fascicularis; design: scale not given: the % may be the effect or the level left
In short: (§1)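 Cynomolgus monkeys, n = 3 per group, given oral doses of 0.4, 1.5, 4.7 or 15.7 μmol/kg. Vehicle was 5% Solutol / 20% Captisol in 25 mM PBS, pH 2. CSF (about 0.30 mL) was drawn through subcutaneous ports with a sterile Huber needle predose and at 0.5, 1, 2, 3, 4, 8, 12 and 24 h. Matched blood was taken at each time. Mean ± SD.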

[3] = Tmax in Sprague-Dawley rat plasma at 10 mg/kg, po administered as single dose by LC-MS/MS analysis; assay type: ADME, organism-based
In short: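 Groups of three drug-naive adult male Sprague–Dawley rats, single dose: IV 3.1 μmol/kg in 5% DMSO/10% Solutol in saline (5 mL/kg), or PO 15.7 μmol/kg in 5% Solutol/10% Captisol in 25 mM PBS adjusted to pH 2 with HCl. Plasma concentration–time data give the parameters; mean ± SD.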

[4] = system: Cynomolgus monkey; experiment: In vivo inhibition of glycine transporter-1 in po dosed cynomolgus monkey assessed as increase in CSF glycine level measured up to 24 hrs post dose by LC-MS/MS analysis; assay type: functional, Macaca fascicularis; in short: as §1
[5] = Ratio of drug level in CSF to unbound plasma concentration in Sprague-Dawley rat at 3 to 10 mg/kg, po measured 2 hrs post dose by LC-MS/MS analysis; assay type: ADME, organism-based; settings: in vivo
In short: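 Drug-naive male Sprague–Dawley rats (n = 4–5/group) were dosed orally in 5% Solutol/10% Captisol in 25 mM PBS, pH 2, and euthanized by CO2 2 h post-dose. CSF (50–100 μL) was taken from the cisterna magna, and brain and plasma were collected; drug was measured in each matrix. Quantitation limit 1.0 ng/mL.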

[6] = Oral bioavailability in Sprague-Dawley rat at 10 mg/kg administered as single dose measured up to 24 hrs post dose by LC-MS/MS analysis; assay type: ADME, organism-based; settings: in vivo
In short: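 Male Sprague-Dawley rats, n = 3 per group. Dosing was 3.1 μmol/kg IV (5% DMSO / 10% Solutol in saline, 5 mL/kg) and 15.7 μmol/kg PO (5% Solutol / 10% Captisol in 25 mM PBS, pH 2). F = (AUC_INF,po × Dose_iv)/(AUC_INF,iv × Dose_po). Mean ± SD.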

[7] = Drug level in cynomolgus monkey plasma at 10 mg/kg, po measured at 3 hrs post dose by LC-MS/MS analysis; assay type: ADME, organism-based, Macaca fascicularis
[8] = Drug level in cynomolgus monkey plasma at 3 mg/kg, po measured at 8 hrs post dose by LC-MS/MS analysis; assay type: ADME, organism-based, Macaca fascicularis
[9] = Drug level in cynomolgus monkey plasma at 3 mg/kg, po measured at 3 hrs post dose by LC-MS/MS analysis; assay type: ADME, organism-based, Macaca fascicularis
[10] = Drug level in cynomolgus monkey plasma at 10 mg/kg, po measured at 24 hrs post dose by LC-MS/MS analysis; assay type: ADME, organism-based, Macaca fascicularis
[11] = Oral bioavailability in cynomolgus monkey at 5 mg/kg measured up to 24 hrs post dose by LC-MS/MS analysis; assay type: ADME, organism-based, Macaca fascicularis; settings: in vivo
In short: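 Three female cynomolgus monkeys per group; single oral dose of 7.8 μmol/kg in 5% Solutol in 20% Captisol, 25 mM PBS, pH 2 (5 mL/kg), with a separate IV arm at 1.5 μmol/kg in 5% DMSO/10% Solutol in saline, pH 6.5 (2 mL/kg). F = (AUC_INFpo × Dose_iv)/(AUC_INFiv × Dose_po); mean ± SD.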

[12] = Drug level in po dosed Sprague-Dawley rat CSF measured 2 hrs post dose by LC-MS/MS analysis; assay type: ADME, organism-based, Cerebrospinal fluid; settings: in vivo
[13] = Drug level in Sprague-Dawley rat plasma at 3 mg/kg, po qd for 5 days measured 2 hrs post last dose by LC-MS/MS analysis; assay type: ADME, organism-based
In short: (§2)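 Drug-naive Sprague−Dawley rats (n = 5/group) were dosed orally once daily for 5 days in 5% Solutol plus 20% Captisol in 25 mM PBS, pH 2, and sacrificed 2 h after the last dose. Drug was measured in CSF, brain and plasma; mean ± SEM.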

[14] = Drug level in Sprague-Dawley rat plasma at 10 mg/kg, po qd for 5 days measured 2 hrs post last dose by LC-MS/MS analysis; assay type: ADME, organism-based; in short: as §2
[15] = Toxicity in Sprague-Dawley rat assessed as gross behavioral abnormality at 0.3 to 100 mg/kg, po; assay type: organism-based; settings: in vivo
In short: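 Drug-naive Sprague–Dawley rats (n = 5/group) received a single oral dose of 0.4–160.9 μmol/kg in 5% Solutol plus 20% Captisol in 25 mM PBS, pH 2, and were watched for gross behavioral abnormalities until sacrifice at 2 h.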

[16] = system: Rattus norvegicus; experiment: In vivo inhibition of glycine transporter-1 in Sprague-Dawley rat assessed as CSF glycine level at 100 mg/kg, po measured 2 hrs post dose by LC-MS/MS analysis relative to control; assay type: functional; design: scale not given: the % may be the effect or the level left
In short: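 Drug-naive Sprague-Dawley rats, n = 5 per group, given acute oral doses of 0.4-160.9 μmol/kg (0.3-100 mg/kg). Vehicle was Solutol 5% in 20% Captisol / 25 mM PBS, pH 2. Killed 2 h post-dose. CSF glycine was quantified by LC-MS/MS with a deuterated-glycine standard and expressed as % vehicle control, mean ± SEM. Two-way ANOVA with Tukey test.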

[17] = Toxicity in Sprague-Dawley rat assessed as gross behavioral abnormality at 1 to 10 mg/kg, po qd for 5 days; assay type: organism-based; settings: in vivo, 120 h
In short: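 Drug-naive Sprague–Dawley rats (n = 5/group) were dosed orally once daily for 5 days at 1.6, 4.8 or 16.1 μmol/kg in 5% Solutol/20% Captisol in 25 mM PBS, pH 2.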

[18] = Drug level in Sprague-Dawley rat CSF at 10 mg/kg, po qd for 5 days measured 2 hrs post last dose by LC-MS/MS analysis; assay type: ADME, organism-based, Cerebrospinal fluid; settings: read-out: Drug uptake; in short: as §2
[19] = Drug level in Sprague-Dawley rat brain at 100 mg/kg, po measured 2 hrs post dose by LC-MS/MS analysis; assay type: ADME, organism-based; settings: read-out: Drug uptake
In short: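 Drug-naive Sprague−Dawley rats (n = 4−5/group) were dosed orally once in 5% Solutol plus 20% Captisol in 25 mM PBS, pH 2, and euthanized 2 h later by CO₂. CSF was drawn from the cisterna magna. Drug was measured in CSF, brain and plasma; data as mean ± SEM.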

[20] = Drug level in Sprague-Dawley rat brain at 3 mg/kg, po qd for 5 days measured 2 hrs post last dose by LC-MS/MS analysis; assay type: ADME, organism-based; settings: read-out: Drug uptake; in short: as §2
[21] = Drug level in Sprague-Dawley rat brain at 10 mg/kg, po qd for 5 days measured 2 hrs post last dose by LC-MS/MS analysis; assay type: ADME, organism-based; settings: read-out: Drug uptake; in short: as §2
[22] = Drug level in Sprague-Dawley rat CSF at 1 mg/kg, po qd for 5 days measured 2 hrs post last dose by LC-MS/MS analysis; assay type: ADME, organism-based, Cerebrospinal fluid; settings: read-out: Drug uptake; in short: as §2

concentration at 0.5 h [1]: 1.6 ng/mL | Tmax [3]: 2.67 h | Ratio [5]: > 0.1 | bioavailability [6]: 27.2% | concentration at 3 h [7]: 205 ng/mL | concentration at 8 h [8]: 2 ng/mL | concentration at 3 h [9]: 5.7 ng/mL | concentration at 24 h [10]: 10.3 ng/mL | bioavailability [11]: 31% | Drug uptake [12]: Dose-dependent effect
SMILES: CC(NC(=O)c1ccc(C(F)(F)F)cc1Cl)C1(N2CCN(S(=O)(=O)c3cn(C)nn3)CC2)CCC(F)(F)CC1.Cl (single isomer, unassigned; (+))
Activity [2]: >300% | ED200 [4]: 4.7 to 15.7 µmol/kg

concentration at 2 h [13]: 122 nM | concentration at 2 h [14]: 237 nM | concentration at 2 h [18]: 1.9 nM | concentration at 2 h [19]: 46.3 nM | concentration at 2 h [20]: 44.8 nM | concentration at 2 h [21]: 69.4 nM | concentration at 2 h [22]: 1 nM
SMILES: Cl.Cn1cc(S(=O)(=O)N2CCN(C3(CNC(=O)c4ccc(C(F)(F)F)cc4Cl)CCC(F)(F)CC3)CC2)nn1
Activity [15]: Non-Toxic | Activity [16]: 329.1% | Activity [17]: Non-Toxic
